{"data": "Assay results pooled from the literature", "NPSR1": "Neuropeptide S receptor (NPSR1, Homo sapiens, UniProt Q6W5P4)", "NQO2": "Ribosyldihydronicotinamide dehydrogenase [quinone] (NQO2, Homo sapiens, UniProt P16083)", "note": "pEC50, pIC50, pKd, pKi: −log10 of the molar value."}
{"SMILES": "Cc1cc(Nc2cc3ncccc3c(N[C@@H]3C[C@H]4CC[C@@H](C3)N4CCC#N)n2)n[nH]1", "target": "Dual specificity mitogen-activated protein kinase kinase 5 (MAP2K5, Homo sapiens, UniProt Q13163)", "observed": "binding", "technique": "competition with immobilised ligand", "endpoint": "pKd", "value": 7.19}
{"SMILES": "Cc1c(S(=O)(=O)O)oc2c1C(=O)C(=O)c1c-2ccc2c1CCCC2(C)C", "target": "Cholinesterase (BCHE, Homo sapiens, UniProt P06276)", "observed": "enzyme activity", "action": "inhibitor", "endpoint": "pKi", "value": "< 4.00"}
{"SMILES": "COc1cccc(C2c3c(ncn(-c4ccncc4)c3=N)Oc3ccc4ccccc4c32)c1 (stereo not shown)", "target": "NPSR1", "observed": "calcium signal", "action": "antagonist", "endpoint": "pIC50", "value": 5.36}
{"SMILES": "Nc1ncnc2c1ncn2[C@@H]1O[C@H](COP(=O)(O)OP(=O)(O)OP(=O)(O)OP(=O)(O)OP(=O)(O)OC[C@H]2O[C@@H](n3cnc4c(N)ncnc43)[C@H](O)[C@@H]2O)[C@@H](O)[C@H]1O", "target": "adk (Escherichia coli, UniProt P69441)", "observed": "binding", "technique": "ITC", "endpoint": "pKd", "value": 6.45}
{"SMILES": "NC(=O)N1c2ccccc2C=Cc2ccccc21", "target": "NQO2", "observed": "enzyme activity", "action": "inhibitor", "technique": "absorbance", "endpoint": "pKi", "value": "< 3.30"}
{"SMILES": "N=c1c2c(ncn1Cc1ccccc1)Oc1ccc3ccccc3c1C2c1ccccc1 (stereo not shown)", "target": "NPSR1", "observed": "calcium signal", "action": "antagonist", "endpoint": "pIC50", "value": "< 4.52"}
{"SMILES": "CC(C)C[C@H](NC(=O)[C@H](Cc1c[nH]cn1)NC(=O)[C@H](CCCNC(=N)N)NC(=O)[C@H](CCCNC(=N)N)NC(=O)[C@@H](NC(=O)CNC(=O)[C@H](Cc1c[nH]cn1)NC(=O)[C@@H]1CCCN1C(=O)[C@H](CO)NC(=O)[C@@H]1CCCN1)[C@@H](C)O)C(=O)N1CCC[C@H]1C(=O)N[C@@H](CO)C(=O)N1CCC[C@H]1C(=O)N1CCC[C@H]1C(=O)O", "target": "Growth factor receptor-bound protein 2 (GRB2, Homo sapiens, UniProt P62993)", "observed": "binding", "technique": "NMR", "pH": "pH 7.6", "endpoint": "pKd", "value": 3.40}
{"SMILES": "N=c1c2c(ncn1CCc1ccccc1)Oc1ccc3ccccc3c1C2c1ccccc1 (stereo not shown)", "target": "NPSR1", "observed": "cAMP", "action": "antagonist", "technique": "TR-FRET", "endpoint": "pIC50", "value": 5.31}
{"SMILES": "CNC(=O)[C@@]12C[C@@H]1[C@@H](n1cnc3c(NC4CC4c4ccccc4)nc(C#Cc4ccccc4)nc31)[C@H](O)[C@@H]2O (mixture of isomers)", "target": "Sodium-dependent noradrenaline transporter (SLC6A2, Homo sapiens, UniProt P23975)", "observed": "ligand displacement", "technique": "radioligand", "endpoint": "pKi", "value": 5.64}
{"SMILES": "COc1cccc(C2c3c(ncn(-c4ccccc4Cl)c3=N)Oc3ccc4ccccc4c32)c1 (stereo not shown)", "target": "NPSR1", "observed": "cAMP", "action": "antagonist", "technique": "TR-FRET", "endpoint": "pIC50", "value": 4.91}
{"SMILES": "CCCC[C@H](NC(=O)[C@H](CO)NC(=O)[C@H](Cc1ccc(O)cc1)NC(=O)[C@H](CO)NC(C)=O)C(=O)N[C@@H](CCC(=O)O)C(=O)N[C@@H](Cc1c[nH]cn1)C(=O)N[C@@H](C)C(=O)N[C@@H](CCCNC(=N)N)C(=O)N[C@@H](Cc1c[nH]c2ccccc12)C(=O)NCC(=O)N[C@@H](CCCCN)C(=O)N1CCC[C@H]1C(=O)N[C@H](C(=O)NCC(=O)N[C@@H](CCCCN)C(=O)N[C@@H](CCCCN)C(=O)N[C@@H](CCCNC(=N)N)C(N)=O)C(C)C", "target": "Melanocortin receptor 4 (MC4R, Homo sapiens, UniProt P32245)", "observed": "cAMP", "action": "agonist", "endpoint": "pEC50", "value": 6.59}
{"SMILES": "CC[C@@H]1SC2(CCN(C)CC2)NC1=O", "target": "Muscarinic acetylcholine receptor M5 (CHRM5, Homo sapiens, UniProt P08912)", "observed": "calcium signal", "action": "agonist", "endpoint": "pEC50", "value": 5.97}
{"SMILES": "O=C(O)Cc1ccccc1Nc1c(Cl)cccc1Cl", "target": "NQO2", "observed": "enzyme activity", "action": "inhibitor", "endpoint": "pKi", "value": "< 3.00"}
